{"source": "paper PMC8562596", "about": "(Biochemistry, 2016)", "key": {"[1]": {"assay": "Calcein release from LUVs", "details": "20 μM peptide (Triton X-100 at 1%), over a 30-min period; Triton X-100 = 100%", "in_short": "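Large unilamellar vesicles with a lipid composition mimicking the late endosomal membrane were loaded with the small-molecule dye calcein. They were then exposed to the cyclic peptide, and release of calcein from the vesicles was followed.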"}, "HeLa cells [2]": {"system": "HeLa cells", "assay": "Apparent endosomal escape efficiency", "assay_type": "cell-based", "details": "for Apparent Endosomal Escape (γ, %): γ=(MFI^NF/MFI^Rho) of CPP over that of CPP 1 ×100%, 5 μM, 2 h", "in_short": "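HeLa cells were seeded at 1.5 × 10^5 per well and grown overnight, then given 5 μM peptide for 2 h at 37 °C in medium. Separate peptide preparations were labelled with pH-sensitive naphthofluorescein or with rhodamine B through a miniPEG linker. Cells were DPBS-washed, trypsinised, pelleted and resuspended in DPBS for flow cytometry. NF used 633-nm excitation (APC channel) and Rho used 561-nm excitation (PE channel). γ is the NF/Rho mean-fluorescence ratio normalised to the reference peptide.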"}, "[3]": {"details": "determined by fluorescence correlation spectroscopy; ref [42]; cited from earlier work"}, "HeLa cells [4]": {"system": "HeLa cells", "details": "relative to CPP 1 (100%); ref [40]; cited from earlier work"}, "HeLa cells [5]": {"system": "HeLa cells", "details": "NF-labeled, relative to CPP 1 (100%), ref [40]; cited from earlier work"}, "HeLa cells [6]": {"system": "HeLa cells", "details": "Rho-labeled, relative to CPP 1 (100%), ref [40]; cited from earlier work"}, "HeLa cells [7]": {"system": "HeLa cells", "assay": "Cytosolic entry of R9^NF in presence of unlabeled CPP, flow cytometry", "assay_type": "cell-based", "details": "5 μM unlabeled CPP", "in_short": "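HeLa cells seeded at 1.5 × 10^5 per well, grown overnight, then exposed to naphthofluorescein-labeled R9 with or without 5 μM unlabeled cyclic CPP for 2 h in culture medium. Cells were washed twice with DPBS, detached with 0.25% trypsin, pelleted at 250G for 5 min, washed, resuspended in DPBS and read by flow cytometry for cytosolic NF fluorescence.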"}, "HeLa cells [8]": {"system": "HeLa cells", "assay": "Cellular uptake of FITC-labeled peptides, flow cytometry", "assay_type": "cell-based", "details": "9 vs cFΦR4, 11 vs 6, 12 vs 7, 5 μM, 2 h", "in_short": "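Peptides carried an extra lysine on the Gln side chain, FITC-labelled at that lysine. HeLa cells were seeded at 1.5 × 10^5 per well, grown overnight and given 5 μM peptide for 2 h in culture medium. Cells were DPBS-washed twice, trypsin-detached, pelleted at 250G for 5 min, washed and resuspended in DPBS. Flow cytometry used 488-nm excitation and the FITC channel.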"}, "[9]": {"details": "mouse, in vivo"}, "HeLa cells [10]": {"system": "HeLa cells", "assay": "Uptake of Rho-labeled CPPs under ATP depletion or at 4 °C, flow cytometry", "assay_type": "cell-based"}}, "note": "Where “and” joins values, the source holds several entries; their conditions need not be identical. Equal entries are not always repeated. Where two headings read alike, the source gives them in different places. Marks after values point to notes of the source that are not given here. Non-standard residues stand in square brackets, D forms with d. Residues, ends and D or L forms follow the SMILES beside them. 2Nal = N[C@@H](Cc1ccc2ccccc2c1)C(=O)O", "data": [{"compound": "penetratin", "values": [{"measurement": "Calcein dye release from LUVs", "setting": "[1]", "result": 23, "unit": "%"}]}, {"compound": "N=C(N)NCCC[C@@H]1NC(=O)[C@H](CCCNC(=N)N)NC(=O)[C@H](CCCNC(=N)N)NC(=O)[C@H](Cc2ccc3ccccc3c2)NC(=O)[C@H](Cc2ccccc2)NC(=O)[C@H](CCC(N)=O)NC(=O)[C@H](CCCNC(=N)N)NC1=O", "note": "[CPP 1, cyclo(FΦRRRRQ)] (cyclo(F[2Nal]RRRRQ))", "values": [{"measurement": "Apparent Endosomal Escape (γ, %)", "setting": "HeLa cells [2]", "result": 100, "unit": "%"}]}, {"compound": "RRRRRRRRR [R9, nonaarginine]", "values": [{"measurement": "Apparent Endosomal Escape (γ, %)", "setting": "HeLa cells [2]", "result": "40 ± 5", "unit": "%"}, {"measurement": "Calcein dye release from LUVs", "setting": "[1]", "result": 1, "unit": "%"}, {"measurement": "Cytosolic Delivery Efficiency (%)", "setting": "[3]", "result": 4.4, "unit": "%"}]}, {"compound": "YGRKKRRQRRR [Tat]", "values": [{"measurement": "Apparent Endosomal Escape (γ, %)", "setting": "HeLa cells [4]", "result": "23 ± 4 ^b %"}, {"measurement": "Cytosolic Delivery Efficiency (%)", "setting": "[3]", "result": "2.0% and 2.0 ^c %"}, {"measurement": "Cytosolic Entry (MFI^NF, %)", "setting": "HeLa cells [5]", "result": "9.9 ± 1.7 ^b %"}, {"measurement": "Total Cellular Uptake (MFI^Rho, %)", "setting": "HeLa cells [6]", "result": "43 ± 3 ^b %"}]}, {"compound": "Triton X-100", "values": [{"measurement": "Calcein dye release from LUVs", "setting": "[1]", "result": 100, "unit": "%"}]}, {"compound": "cyclo(FfΦRrRrQ) [CPP 12]", "values": [{"measurement": "Effect on the cytosolic entry of R9^NF", "setting": "HeLa cells [7]", "result": "minimal effect"}, {"measurement": "Endosomal escape efficiency, fold relative to cFΦR4", "setting": "HeLa cells [2]", "result": 4.0, "unit": "fold"}, {"measurement": "Apparent Endosomal Escape (γ, %)", "setting": "HeLa cells [2]", "result": "402 ± 48", "unit": "%"}]}, {"compound": "cyclo(fΦRrRrQ) [CPP 9]", "values": [{"measurement": "CPP activity (FITC uptake), fold more active than stereoisomer", "setting": "HeLa cells [8]", "result": 6, "unit": "fold"}, {"measurement": "Endosomal escape efficiency, fold relative to cFΦR4", "setting": "HeLa cells [2]", "result": 2.0, "unit": "fold"}, {"measurement": "Apparent Endosomal Escape (γ, %)", "setting": "HeLa cells [2]", "result": "202 ± 20", "unit": "%"}, {"measurement": "oral bioavailability", "setting": "[9]", "result": "demonstrated oral bioavailability"}, {"measurement": "Decrease of total cellular uptake efficiency by energy depletion", "setting": "HeLa cells [10]; ATP depletion with sodium azide and 2-deoxyglucose", "result": "~ 80%"}, {"measurement": "Reduction of cellular entry at 4 °C", "setting": "HeLa cells [10]; incubation at 4 °C", "result": "≥ 95", "unit": "%"}]}]}
